Measurements reported in ChEMBL document CHEMBL1157074, “Hyaluronidase inhibitors from "Cimicifugae Rhizoma" (a mixture of the rhizomes of Cimicifuga dahurica and C. heracleifolia)” (J Nat Prod, 2010).

Experiment: Inhibition of bovine testis hyaluronidase type 4 after 20 mins by modified Morgan-Elson method
Parameters: species or system Bos taurus
How it was run: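 Bovine testis hyaluronidase (Type IV-S, 400 NF units/mL stock) preincubated with sample in 0.1 mol/L acetate buffer pH 3.5, 20 min, 37 °C. Activated with 2.5 mmol/L CaCl2 for 20 min, then rooster-comb potassium hyaluronate (0.4 mg/mL stock) added for 40 min. Stopped with NaOH, boiled with boric acid, p-dimethylaminobenzaldehyde colour read at 585 nm. Percent inhibition corrected against blanks.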

Row | Compound | IC50
1 | COc1cc(/C=C/C(=O)O[C@H](C(=O)O)[C@](O)(Cc2ccc(O)c(O)c2)C(=O)O)ccc1O[C@@H]1O[C@H](CO)[C@H](O)[C@H](O)[C@H]1O [SHOMASIDE A] | 573 µM
2 | COc1cc(/C=C/C(=O)O[C@H](C(=O)O)[C@](O)(Cc2ccc(O)cc2)C(=O)O)ccc1O[C@@H]1O[C@H](CO)[C@H](O)[C@H](O)[C@H]1O [SHOMASIDE B] | 430 µM
3 | O=C(/C=C/c1ccc(O)c(O)c1)O[C@H](Cc1ccc(O)c(O)c1)C(=O)O [ROSMARINIC ACID] | 545 µM
4 | COc1cc(OC(=O)/C=C/c2ccc(O[C@@H]3O[C@H](CO)[C@H](O)[C@H](O)[C@H]3O)c(OC)c2)ccc1CCO [SHOMASIDE E] | > 790 µM
5 | O=C(/C=C/c1ccc(O)cc1)O[C@H](C(=O)O)[C@](O)(Cc1ccc(O)c(O)c1)C(=O)O [CIMICIFUGIC ACID C] | 251 µM
6 | COC(=O)C(O)C(Cc1ccc(O)cc1)(OC(=O)/C=C/c1ccc(O[C@@H]2O[C@H](CO)[C@@H](O)[C@H](O)[C@H]2O)c(OC)c1)C(=O)O (some centres not stated) [SHOMASIDE D] | > 658 µM
7 | O=C(/C=C/c1ccc(O)c(O)c1)O[C@H](C(=O)O)[C@](O)(Cc1ccc(O)cc1)C(=O)O [CIMICIFUGIC ACID D] | 153 µM
8 | O=C(O[C@H](C(=O)O)[C@](O)(Cc1ccc(O)c(O)c1)C(=O)O)c1ccc(O)cc1 [CIMICIFUGIC ACID H] | 525 µM
9 | COc1cc(/C=C/C(=O)O[C@H](C(=O)O)[C@](O)(Cc2ccc(O)cc2)C(=O)O)ccc1O[C@@H]1O[C@H](CO)[C@@H](O)[C@H](O)[C@H]1O [SHOMASIDE C] | 663 µM
10 | COc1cc(/C=C/C(=O)O[C@H](C(=O)O)[C@](O)(Cc2ccc(O)cc2)C(=O)O)cc(OC)c1O [CIMICIFUGIC ACID J] | 193 µM
11 | O=C(/C=C/c1ccc(O)c(O)c1)O[C@H](C(=O)O)[C@](O)(Cc1ccc(O)c(O)c1)C(=O)O [FUKINOLIC ACID] | 144 µM

The remaining compounds from weak to strong by IC50, led by results:

Row | IC50 | Compound
12 | 143 µM | COc1cc(/C=C/C(=O)O[C@H](C(=O)O)[C@](O)(Cc2ccc(O)c(O)c2)C(=O)O)cc(OC)c1O [CIMICIFUGIC ACID I]
13 | 138 µM | COc1ccc(/C=C/C(=O)O[C@H](C(=O)O)[C@](O)(Cc2ccc(O)c(O)c2)C(=O)O)cc1OC [CIMICIFUGIC ACID G]
14 | 120 µM | COc1cc(/C=C/C(=O)O[C@H](C(=O)O)[C@](O)(Cc2ccc(O)cc2)C(=O)O)ccc1O [CIMICIFUGIC ACID E]
15 | 112 µM | COc1cc(/C=C/C(=O)O[C@H](C(=O)O)[C@](O)(Cc2ccc(O)c(O)c2)C(=O)O)ccc1O [CIMICIFUGIC ACID A]
16 | 92 µM | COc1ccc(/C=C/C(=O)O[C@H](C(=O)O)[C@](O)(Cc2ccc(O)cc2)C(=O)O)cc1O [CIMICIFUGIC ACID F]
17 | 82 µM | COc1ccc(/C=C/C(=O)O[C@H](C(=O)O)[C@](O)(Cc2ccc(O)c(O)c2)C(=O)O)cc1O [CIMICIFUGIC ACID B]
